Measurements from ChEMBL document CHEMBL4689842, “EUbOPEN Chemogenomics Library wave 1” (2021).

Columns and labels:
Type in all cases: toxicity, cell-based
[1] = tested on: Fibroblast; assay: Multiplex assay against human fibroblast
Procedure, shortened: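 Values for tubulin, mitochondrial-mass and membrane-permeability phenotypes are per cents of cells with healthy nuclei. These cells were identified by CellPathfinder machine-learning gating of live cells that had been stained at seeding with Hoechst33342, BioTracker Green Microtubule Cytoskeleton Dye, MitoTracker Red and Annexin V Alexa Fluor 680 and imaged on a CQ1 microscope at 37°C and 5% CO2 after compound addition. The gating first set Hoechst high-intensity objects apart from normal cells, then split normal cells into healthy, pyknosed or fragmented nuclei, and pyknosed cells into mitotic or apoptotic.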

[2] = tested on: HEK-293T; assay: Incucyte cell viability with HEK293T; details: human, 10 µM, compound concentration 10 uM; also: filed as whole numbers so only -1 and 0 and 1 occur
[3] = tested on: Fibroblast; assay: Incucyte cell viability with human fibroblast; details: 10 µM, compound concentration 10 uM; also: filed as whole numbers so only -1 and 0 and 1 occur
[4] = tested on: U2OS; assay: Incucyte cell viability with U2OS; details: human, 10 µM, compound concentration 10 uM; also: filed as whole numbers so only -1 and 0 and 1 occur
[5] = 12 h, 1 µM, compound concentration 1 uM, replicate 1
[6] = 12 h, 1 µM, compound concentration 1 uM, replicate 2
[7] = 12 h, 10 µM, compound concentration 10 uM, replicate 1
[8] = 12 h, 10 µM, compound concentration 10 uM, replicate 2
[9] = 24 h, 1 µM, compound concentration 1 uM, replicate 1
[10] = 24 h, 1 µM, compound concentration 1 uM, replicate 2
[11] = 24 h, 10 µM, compound concentration 10 uM, replicate 1
[12] = 24 h, 10 µM, compound concentration 10 uM, replicate 2
[13] = 48 h, 1 µM, compound concentration 1 uM, replicate 1
[14] = 48 h, 1 µM, compound concentration 1 uM, replicate 2
[15] = 48 h, 10 µM, compound concentration 10 uM, replicate 1
[16] = 48 h, 10 µM, compound concentration 10 uM, replicate 2
[17] = 6 h, replicate number 1, timepoint 6 hours
[18] = 12 h, replicate number 1, timepoint 12 hours
[19] = 18 h, replicate number 1, timepoint 18 hours
[20] = 24 h, replicate number 1, timepoint 24 hours

Cl.NC[C@@H]1O[C@H](C23CC4CC(CC(C4)C2)C3)Cc2c1ccc(O)c2O
Population Apoptotic (%) [1, 5]: 60%
Population Fragmented Nuclei (%) [1, 5]: 28%
Population Healthy Nuclei (%) [1, 5]: 51%
Population Hoechst High Intensity Objects (%) [1, 5]: 12%
Population Membrane Permeable-Phenotype (%) [1, 5]: 16%
Population Mitochondria Different-Phenotype (%) [1, 5]: 1%
Population Mitotic Cells (%) [1, 5]: 40%
Population Normal (%) [1, 5]: 87%
Population Pyknosed Nuclei (%) [1, 5]: 20%
Population Tubulin-Different-Phenotype (%) [1, 5]: 24%
Total Cell Count [1, 5]: 171
Population Apoptotic (%) [1, 6]: 0%
Population Fragmented Nuclei (%) [1, 6]: 6%
Population Healthy Nuclei (%) [1, 6]: 91%
Population Hoechst High Intensity Objects (%) [1, 6]: 3%
Population Membrane Permeable-Phenotype (%) [1, 6]: 2%
Population Mitochondria Different-Phenotype (%) [1, 6]: 9%
Population Mitotic Cells (%) [1, 6]: 100%
Population Normal (%) [1, 6]: 96%
Population Pyknosed Nuclei (%) [1, 6]: 2%
Population Tubulin-Different-Phenotype (%) [1, 6]: 10%
Total Cell Count [1, 6]: 95
Population Apoptotic (%) [1, 7]: 44%
Population Fragmented Nuclei (%) [1, 7]: 29%
Population Healthy Nuclei (%) [1, 7]: 42%
Population Hoechst High Intensity Objects (%) [1, 7]: 15%
Population Membrane Permeable-Phenotype (%) [1, 7]: 8%
Population Mitochondria Different-Phenotype (%) [1, 7]: 9%
Population Mitotic Cells (%) [1, 7]: 55%
Population Normal (%) [1, 7]: 84%
Population Pyknosed Nuclei (%) [1, 7]: 28%
Population Tubulin-Different-Phenotype (%) [1, 7]: 46%
Total Cell Count [1, 7]: 205
Population Apoptotic (%) [1, 8]: 52%
Population Fragmented Nuclei (%) [1, 8]: 39%
Population Healthy Nuclei (%) [1, 8]: 32%
Population Hoechst High Intensity Objects (%) [1, 8]: 10%
Population Membrane Permeable-Phenotype (%) [1, 8]: 9%
Population Mitochondria Different-Phenotype (%) [1, 8]: 22%
Population Mitotic Cells (%) [1, 8]: 47%
Population Normal (%) [1, 8]: 89%
Population Pyknosed Nuclei (%) [1, 8]: 27%
Population Tubulin-Different-Phenotype (%) [1, 8]: 27%
Total Cell Count [1, 8]: 76
Population Apoptotic (%) [1, 9]: 50%
Population Fragmented Nuclei (%) [1, 9]: 32%
Population Healthy Nuclei (%) [1, 9]: 55%
Population Hoechst High Intensity Objects (%) [1, 9]: 14%
Population Membrane Permeable-Phenotype (%) [1, 9]: 14%
Population Mitochondria Different-Phenotype (%) [1, 9]: 0%
Population Mitotic Cells (%) [1, 9]: 50%
Population Normal (%) [1, 9]: 85%
Population Pyknosed Nuclei (%) [1, 9]: 12%
Population Tubulin-Different-Phenotype (%) [1, 9]: 26%
Total Cell Count [1, 9]: 213
Population Apoptotic (%) [1, 10]: 42%
Population Fragmented Nuclei (%) [1, 10]: 8%
Population Healthy Nuclei (%) [1, 10]: 85%
Population Hoechst High Intensity Objects (%) [1, 10]: 2%
Population Membrane Permeable-Phenotype (%) [1, 10]: 5%
Population Mitochondria Different-Phenotype (%) [1, 10]: 10%
Population Mitotic Cells (%) [1, 10]: 57%
Population Normal (%) [1, 10]: 97%
Population Pyknosed Nuclei (%) [1, 10]: 6%
Population Tubulin-Different-Phenotype (%) [1, 10]: 12%
Total Cell Count [1, 10]: 114
Population Apoptotic (%) [1, 11]: 58%
Population Fragmented Nuclei (%) [1, 11]: 17%
Population Healthy Nuclei (%) [1, 11]: 52%
Population Hoechst High Intensity Objects (%) [1, 11]: 29%
Population Membrane Permeable-Phenotype (%) [1, 11]: 5%
Population Mitochondria Different-Phenotype (%) [1, 11]: 16%
Population Mitotic Cells (%) [1, 11]: 41%
Population Normal (%) [1, 11]: 70%
Population Pyknosed Nuclei (%) [1, 11]: 30%
Population Tubulin-Different-Phenotype (%) [1, 11]: 50%
Total Cell Count [1, 11]: 181
Population Apoptotic (%) [1, 12]: 92%
Population Fragmented Nuclei (%) [1, 12]: 50%
Population Healthy Nuclei (%) [1, 12]: 29%
Population Hoechst High Intensity Objects (%) [1, 12]: 18%
Population Membrane Permeable-Phenotype (%) [1, 12]: 26%
Population Mitochondria Different-Phenotype (%) [1, 12]: 26%
Population Mitotic Cells (%) [1, 12]: 7%
Population Normal (%) [1, 12]: 81%
Population Pyknosed Nuclei (%) [1, 12]: 20%
Population Tubulin-Different-Phenotype (%) [1, 12]: 26%
Total Cell Count [1, 12]: 80
Population Apoptotic (%) [1, 13]: 87%
Population Fragmented Nuclei (%) [1, 13]: 36%
Population Healthy Nuclei (%) [1, 13]: 59%
Population Hoechst High Intensity Objects (%) [1, 13]: 11%
Population Membrane Permeable-Phenotype (%) [1, 13]: 10%
Population Mitotic Cells (%) [1, 13]: 12%
Population Normal (%) [1, 13]: 88%
Population Pyknosed Nuclei (%) [1, 13]: 4%
Population Tubulin-Different-Phenotype (%) [1, 13]: 13%
Total Cell Count [1, 13]: 212
Population Apoptotic (%) [1, 14]: 100%
Population Fragmented Nuclei (%) [1, 14]: 21%
Population Healthy Nuclei (%) [1, 14]: 77%
Population Hoechst High Intensity Objects (%) [1, 14]: 10%
Population Membrane Permeable-Phenotype (%) [1, 14]: 16%
Population Mitochondria Different-Phenotype (%) [1, 14]: 0%
Population Mitotic Cells (%) [1, 14]: 0%
Population Normal (%) [1, 14]: 89%
Population Pyknosed Nuclei (%) [1, 14]: 0%
Population Tubulin-Different-Phenotype (%) [1, 14]: 21%
Total Cell Count [1, 14]: 114
Population Apoptotic (%) [1, 15]: 66%
Population Fragmented Nuclei (%) [1, 15]: 32%
Population Healthy Nuclei (%) [1, 15]: 43%
Population Hoechst High Intensity Objects (%) [1, 15]: 24%
Population Membrane Permeable-Phenotype (%) [1, 15]: 50%
Population Mitochondria Different-Phenotype (%) [1, 15]: 5%
Population Mitotic Cells (%) [1, 15]: 33%
Population Normal (%) [1, 15]: 75%
Population Pyknosed Nuclei (%) [1, 15]: 23%
Population Tubulin-Different-Phenotype (%) [1, 15]: 46%
Total Cell Count [1, 15]: 169
Population Apoptotic (%) [1, 16]: 100%
Population Fragmented Nuclei (%) [1, 16]: 50%
Population Healthy Nuclei (%) [1, 16]: 48%
Population Hoechst High Intensity Objects (%) [1, 16]: 17%
Population Membrane Permeable-Phenotype (%) [1, 16]: 14%
Population Mitochondria Different-Phenotype (%) [1, 16]: 1%
Population Mitotic Cells (%) [1, 16]: 0%
Population Normal (%) [1, 16]: 82%
Population Pyknosed Nuclei (%) [1, 16]: 1%
Population Tubulin-Different-Phenotype (%) [1, 16]: 43%
Total Cell Count [1, 16]: 236
Growth Rate ([2]; 0 h, replicate number 2, timepoint 0 hours): 1
Growth Rate [2, 17]: 0
Growth Rate [2, 18]: 0
Growth Rate [2, 19]: 0
Growth Rate [2, 20]: 0
Growth Rate [3, 17]: 0
Growth Rate [3, 18]: 0
Growth Rate [3, 19]: 0
Growth Rate [3, 20]: 0
Growth Rate [4, 17]: 0
Growth Rate [4, 18]: 0
Growth Rate [4, 19]: 0
Growth Rate [4, 20]: 0
